From ChEMBL document CHEMBL4706590, “Design and characterization of cereblon-mediated androgen receptor proteolysis-targeting chimeras” (Eur J Med Chem, 2020)
Activity calls are given as the source filed them. The calls are words filed in the database; no cut-off is given here.

Columns and labels:
[1] = target: T1, Protein cereblon/Androgen receptor (Homo sapiens, UniProt P10275+Q96SW2); assay: Protac activity at CRBN/AR in human LNCaP cells assessed as AR degradation at 0.1 to 10 uM Western blotting analysis relative to control; assay type: cell-based; details: dose 0.1-10 µM
Procedure, shortened: (§1)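 LNCaP (IMDM) or 22RV1 (RPMI 1640) cells with 10% FBS at 37 °C, 5% CO2, treated with DMSO vehicle as control. Cells lysed in RIPA buffer (50 mM Tris-HCl pH 7.5, 150 mM NaCl, 1% Triton X-100, 0.1% SDS, 0.5% deoxycholate, protease inhibitors). Protein quantified by Bradford assay. Immunoblotted for AR with tubulin as loading control, HRP chemiluminescence detection.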
Target sequence in this assay (P10275 whole entry, looked up): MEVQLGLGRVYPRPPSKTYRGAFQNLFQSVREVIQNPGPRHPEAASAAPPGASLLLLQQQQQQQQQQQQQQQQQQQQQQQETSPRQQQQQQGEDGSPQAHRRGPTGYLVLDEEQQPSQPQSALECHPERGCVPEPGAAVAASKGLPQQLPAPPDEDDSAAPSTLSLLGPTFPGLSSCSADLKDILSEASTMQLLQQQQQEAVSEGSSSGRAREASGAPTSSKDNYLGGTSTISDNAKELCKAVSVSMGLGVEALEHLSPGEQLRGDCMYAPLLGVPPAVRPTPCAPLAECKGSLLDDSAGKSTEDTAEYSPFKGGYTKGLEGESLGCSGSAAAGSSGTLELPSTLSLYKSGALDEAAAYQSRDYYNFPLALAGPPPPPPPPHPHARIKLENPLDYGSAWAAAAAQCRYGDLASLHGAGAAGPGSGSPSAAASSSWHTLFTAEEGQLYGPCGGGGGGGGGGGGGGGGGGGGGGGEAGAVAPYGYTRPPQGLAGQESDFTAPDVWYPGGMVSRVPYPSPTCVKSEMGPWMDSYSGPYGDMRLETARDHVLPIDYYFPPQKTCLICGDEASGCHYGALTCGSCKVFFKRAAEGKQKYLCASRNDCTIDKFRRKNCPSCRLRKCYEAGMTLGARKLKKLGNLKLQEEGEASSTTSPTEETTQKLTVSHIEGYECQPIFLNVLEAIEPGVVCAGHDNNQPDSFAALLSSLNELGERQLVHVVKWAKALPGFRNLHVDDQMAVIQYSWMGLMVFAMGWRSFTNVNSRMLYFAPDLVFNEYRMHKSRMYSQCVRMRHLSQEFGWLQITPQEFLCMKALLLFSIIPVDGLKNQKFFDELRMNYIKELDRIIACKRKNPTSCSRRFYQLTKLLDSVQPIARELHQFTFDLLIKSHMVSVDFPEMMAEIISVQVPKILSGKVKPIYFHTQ
Target sequence in this assay (Q96SW2 whole entry, looked up): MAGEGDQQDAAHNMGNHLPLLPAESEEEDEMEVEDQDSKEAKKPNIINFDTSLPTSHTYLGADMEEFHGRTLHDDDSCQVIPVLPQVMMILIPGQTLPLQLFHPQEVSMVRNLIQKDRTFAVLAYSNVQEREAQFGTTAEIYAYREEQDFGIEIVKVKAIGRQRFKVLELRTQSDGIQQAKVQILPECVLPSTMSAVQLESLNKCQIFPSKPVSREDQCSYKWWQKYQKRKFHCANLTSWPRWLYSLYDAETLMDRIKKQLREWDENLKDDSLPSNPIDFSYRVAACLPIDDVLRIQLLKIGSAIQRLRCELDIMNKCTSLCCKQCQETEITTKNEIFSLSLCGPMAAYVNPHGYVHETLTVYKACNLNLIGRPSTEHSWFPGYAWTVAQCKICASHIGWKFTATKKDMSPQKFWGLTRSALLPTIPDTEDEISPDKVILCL

[2] = AUCt in ICR mouse at 5 mg/kg, ip by LC-MS/MS analysis; assay type: ADME, organism-based; set-up: dose 5 mg/kg; details: in vivo
Procedure, shortened: (§2)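 Male ICR mice, 7 weeks old. Single dose of 5 mg/kg IV or IP in 5% DMSO, 52% PEG400, 3% Tween 80 in water, or 30 mg/kg PO in 20% PEG400 and 3% Tween 80 in water. Retro-orbital blood sampled over time. Plasma protein-precipitated with acetonitrile (1:10) and analysed by LC-MS/MS. Parameters from noncompartmental analysis of mean data, n = 3.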

[3] = target: T1, Protein cereblon/Androgen receptor; assay: Protac activity at CRBN/AR in human LNCaP cells assessed as AR degradation at 1 uM by Western blotting analysis relative to control; assay type: cell-based; procedure, shortened: as §1
Target sequence in this assay (P10275 whole entry, looked up): as the sequence (P10275 whole entry, looked up) above
Target sequence in this assay (Q96SW2 whole entry, looked up): as the sequence (Q96SW2 whole entry, looked up) above

[4] = Half life in ICR mouse at 30 mg/kg, po by LC-MS/MS analysis; assay type: ADME, organism-based; details: in vivo, 30 mg/kg; procedure, shortened: as §2
[5] = Tmax in ICR mouse at 30 mg/kg, po by LC-MS/MS analysis; assay type: ADME, organism-based; details: in vivo; procedure, shortened: as §2
[6] = Tmax in ICR mouse at 5 mg/kg, ip by LC-MS/MS analysis; assay type: ADME, organism-based; details: in vivo; procedure, shortened: as §2
[7] = AUCt in ICR mouse at 5 mg/kg, iv by LC-MS/MS analysis; assay type: ADME, organism-based; set-up: dose 5 mg/kg; details: in vivo; procedure, shortened: as §2
[8] = target: T1, Protein cereblon/Androgen receptor; assay: Protac activity at CRBN/AR in human LNCaP cells assessed as AR degradation at 10 uM by Western blotting analysis relative to control; assay type: cell-based; procedure, shortened: as §1
Target sequence in this assay (P10275 whole entry, looked up): as the sequence (P10275 whole entry, looked up) above
Target sequence in this assay (Q96SW2 whole entry, looked up): as the sequence (Q96SW2 whole entry, looked up) above

[9] = Half life in ICR mouse at 5 mg/kg, iv by LC-MS/MS analysis; assay type: ADME, organism-based; details: in vivo; procedure, shortened: as §2
LNCaP = assay: Antiproliferative activity against human LNCaP cells assessed as reduction in cell viability after 6 days by CellTiter-Glo assay; assay type: functional; details: 144 h, time 6 day
Procedure, shortened: (§3)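 LNCaP seeded at 1.5 × 10³ and VCaP at 4 × 10³ cells per well in 96-well plates. Cells grown in IMDM with 10% FBS and antibiotic-antimycotic at 37 °C, 5% CO2, with DMSO as vehicle. IC50 from nonlinear regression of log(inhibitor) versus response.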

VCaP [10] = assay: Antiproliferative activity against human VCaP cells assessed as reduction in cell viability after 6 days by CellTiter-Glo assay; assay type: functional; details: 144 h, time 6 day; procedure, shortened: as §3
[11] = target: T1, Protein cereblon/Androgen receptor; assay: Protac activity at CRBN/AR in human LNCaP cells assessed as AR degradation at 0.1 uM by western blotting analysis relative to control; assay type: cell-based; procedure, shortened: as §1
Target sequence in this assay (P10275 whole entry, looked up): as the sequence (P10275 whole entry, looked up) above
Target sequence in this assay (Q96SW2 whole entry, looked up): as the sequence (Q96SW2 whole entry, looked up) above

[12] = Half life in ICR mouse at 5 mg/kg, ip by LC-MS/MS analysis; assay type: ADME, organism-based; details: in vivo; procedure, shortened: as §2
[13] = Cmax in ICR mouse at 30 mg/kg, po by LC-MS/MS analysis; assay type: ADME, organism-based; set-up: route oral, dose 30 mg/kg; details: in vivo; procedure, shortened: as §2
[14] = Metabolic stability in mouse liver microsomes assessed as compound remaining at 1 uM after 30 mins in presence of NADPH-regenerating system; assay type: ADME, Microsome; details: read-out: Stabilty
Procedure, shortened: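 Mouse liver microsomes at 0.5 mg protein/mL in 100 mM PBS, pH 7.4. Reaction started with NADPH-regenerating solution (1.3 mM NADP+, 3.3 mM glucose-6-phosphate, 0.4 U/mL G6PDH, 3.3 mM MgCl2). Incubated 30 min at 37 °C, stopped with ice-cold acetonitrile, centrifuged. Percent remaining reported as mean ± SD, n = 3.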

[15] = Cmax in ICR mouse at 5 mg/kg, ip by LC-MS/MS analysis; assay type: ADME, organism-based; set-up: route intraperitoneal, dose 5 mg/kg; details: in vivo; procedure, shortened: as §2
[16] = AUCt in ICR mouse at 30 mg/kg, po by LC-MS/MS analysis; assay type: ADME, organism-based; set-up: dose 30 mg/kg; details: in vivo; procedure, shortened: as §2
[17] = target: T1, Protein cereblon/Androgen receptor; assay: Protac activity at CRBN/AR in human LNCaP cells assessed as AR degradation at 1 uM pretreated with neddylation inhibitor MLN4924 by Western blotting analysis; assay type: cell-based; procedure, shortened: as §1
Target sequence in this assay (P10275 whole entry, looked up): as the sequence (P10275 whole entry, looked up) above
Target sequence in this assay (Q96SW2 whole entry, looked up): as the sequence (Q96SW2 whole entry, looked up) above

[18] = target: T1, Protein cereblon/Androgen receptor; assay: Protac activity at CRBN/AR in human LNCaP cells assessed as AR degradation at 1 uM pretreated with protease inhibitor bortezomib by Western blotting analysis; assay type: cell-based; procedure, shortened: as §1
Target sequence in this assay (P10275 whole entry, looked up): as the sequence (P10275 whole entry, looked up) above
Target sequence in this assay (Q96SW2 whole entry, looked up): as the sequence (Q96SW2 whole entry, looked up) above

[19] = target: T1, Protein cereblon/Androgen receptor; assay: Protac activity at CRBN/AR in human 22RV1 cells assessed as maximum degradation of AR-V7 splice variant at 10 uM by Western blotting analysis relative to control; assay type: cell-based; procedure, shortened: as §1
[20] = Toxicity in SCID mouse xenografted with human VCaP cells assessed as loss of body weight at 30 mg/kg, ip administered once daily for 10 days and measured every 1 to 3 days post treatment; assay type: organism-based; details: in vivo, 240 h, time 10 day
Procedure, shortened: (§4)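 Male SCID mice (C.B-17/IcrCrj-scid) implanted subcutaneously in the right flank with 1.5×10⁷ VCaP cells mixed 1:1 with Matrigel. At about 130 mm³, mice dosed IP once daily for 10 days, vehicle 20% PEG400 + 3% Tween 80 in PBS. Tumours measured by caliper, volume = length × width² × 0.5. Body weight tracked alongside; Mann-Whitney U test, α = 0.01.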

[21] = target: T1, Protein cereblon/Androgen receptor; assay: Protac activity at CRBN/AR in human LNCaP cells assessed as maximum degradation of AR by Western blotting analysis relative to control; assay type: cell-based; details: time 24.0 hrs; procedure, shortened: as §1
[22] = target: T1, Protein cereblon/Androgen receptor; assay: Protac activity at CRBN/AR in human 22RV1 cells assessed as maximum degradation of AR at 1 uM by Western blotting analysis relative to control; assay type: cell-based; procedure, shortened: as §1
[23] = target: T1, Protein cereblon/Androgen receptor; assay: Protac activity at CRBN/AR in human LNCaP cells assessed as AR degradation at 1 uM after 4 hrs by Western blotting analysis relative to control; assay type: cell-based; procedure, shortened: as §1
[24] = target: T1, Protein cereblon/Androgen receptor; assay: Protac activity at CRBN/AR in human LNCaP cells assessed as AR degradation after 24 hrs by Western blotting analysis; assay type: cell-based; procedure, shortened: as §1
Target sequence in this assay (P10275 whole entry): as the sequence (P10275 whole entry, looked up) above
Target sequence in this assay (Q96SW2 whole entry): as the sequence (Q96SW2 whole entry, looked up) above

VCaP [25] = assay: Antitumor activity against human VCaP cells xenografted in SCID mouse assessed as reduction in tumor growth at 30 mg/kg, ip administered once daily for 10 days and measured every 1 to 3 days post treatment by caliper method; assay type: functional, organism-based; details: time 10.0 day; procedure, shortened: as §4

For `CN1C(=O)CCC(n2nnc3ccc(N4CCC(C(=O)N5CCC6(CC5)CC(N5CCN(c7ccc(C(=O)N[C@H]8C(C)(C)[C@H](Oc9ccc(C#N)c(Cl)c9)C8(C)C)cc7)CC5)C6)CC4)cc3c2=O)C1=O` (stereo partly specified), the Activity [1] was “inactive”.

In the case of `CC1(C)[C@H](NC(=O)c2ccc(N3CCN(CCOC4CCN(C(=O)C5CN(c6ccc7nnn(C8CCC(=O)NC8=O)c(=O)c7c6)C5)CC4)CC3)cc2)C(C)(C)[C@H]1Oc1ccc(C#N)c(Cl)c1` (stereo partly specified), the AUCt [2] is reported as 7490 ng·h/mL, the Activity [3] is reported as 86% and the t1/2 [4] is reported as 19.7 h. It also gave a Tmax ([5]; 30 mg/kg) of 0.7 h, a Tmax [6] of 1.67 h and an AUC(0-t) [7] of 4490 ng·h/mL. It also gave an Activity [8] of 90%, a half-life [9] of 4.35 h and a CC50 (LNCaP) of 762 nM. It also gave a CC50 (VCaP [10]) of 57 nM, an Activity [11] of 82% and a t1/2 [12] of 4.24 h. For the same molecule, the Cmax [13] was 20 ng/mL, the remaining at 0.5 h, 1 µM [14] was 92.6% and the Cmax [15] was 2010 ng/mL. For the same molecule, the AUCt [16] was 150 ng·h/mL.

In the case of `CC1(C)[C@H](NC(=O)c2ccc(N3CCN(C4CC5(CCN(C(=O)C6CCN(c7ccc8nnn(C9CCC(=O)NC9=O)c(=O)c8c7)CC6)CC5)C4)CC3)cc2)C(C)(C)[C@H]1Oc1ccc(C#N)c(Cl)c1` (stereo partly specified), the AUCt [2] is reported as 1720 ng·h/mL, the Activity [3] is reported as 93% and the Activity [17] is reported as “inactive”. The Tmax ([5]; ICR, read-out: Tmax) was 4 h, the Activity [18] was “inactive” and the Tmax [6] was 0.03 h. The Activity [19] was 34%, the Activity [20] was “Non-Toxic” and the AUC(0-t) [7] was 20700 ng·h/mL. The Activity [8] was 95%, the half-life [9] was 8.28 h and the CC50 (LNCaP) was 98 nM. It also gave a CC50 (VCaP [10]) of 44 nM, an Activity [21] of 93% and an Activity [11] of 85%. For the same molecule, the t1/2 [12] was 4.41 h, the Activity [22] was 85% and the Activity [23] was 80%. The DC50 [24] was 12.5 nM, the Cmax ([13]; ICR, read-out: Cmax) was 110 ng/mL and the Activity (VCaP [25]) was “Active”. For the same molecule, the remaining at 0.5 h, 1 µM [14] was 96%, the Cmax [15] was 2780 ng/mL and the AUC(0-t) ([16]; ICR) was 530 ng·h/mL.
